ChEMBL document CHEMBL1255259, “Phosphorothioate-modified oligodeoxynucleotides inhibit human cytomegalovirus replication by blocking virus entry” (Antimicrob Agents Chemother, 2008)
Active and inactive are the calls of the source. No cut-off for these calls is given here.

Assays:
[1] = Cytotoxicity against HELF assessed as cell viability by MTT assay after 6 days at <=10 uM; assay type: cell-based; details: human, 144 h
How it was run: (§1)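 HELF exposed to rising ODN concentrations (up to 10 μM) for 6 days; viable cells measured by MTT. CC50 taken as concentration that cuts viability to 50%.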

[2] = Cytotoxicity against HELF assessed as cell viability after 6 days by MTT assay; assay type: cell-based; details: human, HELF cells; how it was run: as §1
[3] = test system: Human betaherpesvirus 5; assay: Antimicrobial activity against Human cytomegalovirus AD169 infected in HELF assessed as inhibition of viral replication at 0.1 uM measured after 6 days post-infection; assay type: functional, organism-based
[4] = test system: Human betaherpesvirus 5; assay: Antimicrobial activity against Human cytomegalovirus AD169 infected in HELF assessed as inhibition of viral replication at 1 uM measured after 6 days post-infection; assay type: functional, organism-based
[5] = test system: Human betaherpesvirus 5; assay: Antimicrobial activity against 0.1 uM compound pretreated Human cytomegalovirus AD169 infected in HELF assessed as reduction in viral titer at 4 degC; assay type: functional, organism-based
How it was run: (§2)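 HCMV AD169 (10^4 PFU) incubated with ODN at 0.1 μM at 4 or 37°C for various times; samples then diluted to bring ODN below an antivirally active level; residual infectivity titrated by plaque assay on HELF. Means ± SD of three independent experiments.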

[6] = test system: Vesicular stomatitis Indiana virus; assay: Antimicrobial activity against Vesicular stomatitis Indiana virus infected in compound pretreated HELF assessed as inhibition of viral replication; assay type: functional, organism-based
How it was run: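 HELFs exposed to ODN (0.1 or 1 μM) for 1 h, then infected with VSV serotype Indiana at MOI 1 (2 h adsorption, 37°C). ODN kept in the medium until 48 h p.i. Cells and supernatants were pooled, sonicated and titrated by plaque assay on HELFs. Data are means ± standard deviations of three independent experiments, duplicate wells.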

[7] = test system: Human betaherpesvirus 5; assay: Antimicrobial activity against Human cytomegalovirus AD169 infected in compound pretreated HELF assessed as inhibition of viral replication measured after 6 days post-infection; assay type: functional, organism-based; details: Human betaherpesvirus 5, AD169, HELF
How it was run: (§3)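 HELF pretreated with ODN 1 h before infection with HCMV AD169 (MOI 1); ODN kept in medium after 2 h adsorption at 37°C. At 6 days p.i., cells plus supernatants sonicated and titrated by plaque assay on HELF; plaques counted microscopically, expressed as PFU/ml (log10) or % of control. IC50/IC90 by linear regression; duplicate wells, three independent experiments, means ± SD.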

[8] = test system: Human betaherpesvirus 5; assay: Antimicrobial activity against Human cytomegalovirus AD169 infected in 1 uM compound pretreated HELF assessed as inhibition of viral replication measured after 6 days post-infection; assay type: functional, organism-based; how it was run: as §3
[9] = test system: Human betaherpesvirus 5; assay: Antimicrobial activity against 0.1 uM compound pretreated Human cytomegalovirus AD169 infected in HELF assessed as reduction in viral titer 37 degC; assay type: functional, organism-based; how it was run: as §2
[10] = test system: Human alphaherpesvirus 1; assay: Antimicrobial activity against Human herpesvirus 1 infected in compound pretreated HELF assessed as inhibition of viral replication at 1 uM; assay type: functional, organism-based
How it was run: (§4)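 HELF pretreated with ODN (0.1 or 1 μM) 1 h before infection with a clinical HSV-1 isolate at MOI 0.1; ODN kept in medium after 2 h adsorption. Harvest at 48 h p.i., sonication, plaque titration on Vero cells. Means ± SD of three independent experiments.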

[11] = test system: unidentified adenovirus; assay: Antimicrobial activity against unidentified adenovirus infected in compound pretreated HELF assessed as inhibition of viral replication; assay type: functional, organism-based
How it was run: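 HELF pretreated 1 h with ODN (0.1 or 1 μM), infected with an adenovirus clinical isolate (MOI 1); ODN kept after 2 h adsorption. Harvest at 4 days p.i., sonication, plaque titration on HELF. Means ± SD, three experiments.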

[12] = test system: Human alphaherpesvirus 1; assay: Antimicrobial activity against Human herpesvirus 1 infected in compound pretreated HELF assessed as inhibition of viral replication at 0.1 uM; assay type: functional, organism-based; how it was run: as §4
[13] = test system: Human betaherpesvirus 5; assay: Antimicrobial activity against Human cytomegalovirus AD169 infected in compound pretreated HELF measured as immediate early 2 mRNA level by RT-PCR; assay type: functional, organism-based
[14] = test system: Human betaherpesvirus 5; assay: Antimicrobial activity against Human cytomegalovirus AD169 infected in 0.1 uM compound pretreated HELF assessed as inhibition of viral replication measured after 6 days post-infection; assay type: functional, organism-based; how it was run: as §3
[15] = test system: Human betaherpesvirus 5; assay: Antimicrobial activity against Human cytomegalovirus AD169 infected in compound pretreated HELF measured as immediate early 1 mRNA level by RT-PCR; assay type: functional, organism-based
[16] = test system: Human betaherpesvirus 5; assay: Antimicrobial activity against Human cytomegalovirus TB40 expressing EGPF tagged UL32 infected in HELF assessed as inhibition of inhibition of viral adsorption at 0.1 uM after 2 hrs by fluorescence microscopy; assay type: functional, organism-based
How it was run: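 Prechilled HELF on coverslips exposed to ODN (0.1 μM) or heparin (30 μg/ml) 1 h at 4°C, then infected with HCMV TB40 UL32-EGFP (MOI 20) 2 h at 4°C to permit attachment only. Washed in ice-cold PBS, fixed in 4% formaldehyde, propidium iodide counterstain; green virions imaged by confocal fluorescence microscopy. Done twice.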

Row | SMILES | Activity [1] | CC50 at 144 h [2] [nM] | inhibition [3] | inhibition [4] | inhibition [5] | inhibition [6] | IC50 [7] [nM] | IC90 [7] [nM] | inhibition [8] | inhibition [9] | inhibition [10] | inhibition [11] | inhibition [12] | inhibition [13] | inhibition [14] | inhibition [15] | inhibition [16]
1 | Cc1cn([C@H]2C[C@H](OP(O)(O)=S)[C@@H](COP(O)(=S)O[C@H]3C[C@H](n4cc(C)c(=O)[nH]c4=O)O[C@@H]3COP(O)(=S)O[C@H]3C[C@H](n4cc(C)c(=O)[nH]c4=O)O[C@@H]3COP(O)(=S)O[C@H]3C[C@H](n4cc(C)c(=O)[nH]c4=O)O[C@@H]3COP(O)(=S)O[C@H]3[C@@H](O)[C@H](n4cnc5c(=O)[nH]c(N)nc54)O[C@@H]3COP(O)(=S)O[C@H]3[C@@H](O)[C@H](n4ccc(N)nc4=O)O[C@@H]3COP(O)(=S)O[C@H]3C[C@H](n4cc(C)c(=O)[nH]c4=O)O[C@@H]3COP(O)(=S)O[C@H]3[C@@H](O)[C@H](n4cnc5c(=O)[nH]c(N)nc54)O[C@@H]3COP(O)(=S)O[C@H]3[C@@H](O)[C@H](n4cnc5c(=O)[nH]c(N)nc54)O[C@@H]3COP(O)(=S)O[C@H]3[C@@H](O)[C@H](n4ccc(N)nc4=O)O[C@@H]3COP(O)(=S)O[C@H]3C[C@H](n4cc(C)c(=O)[nH]c4=O)O[C@@H]3COP(O)(=S)O[C@H]3C[C@H](n4cc(C)c(=O)[nH]c4=O)O[C@@H]3COP(O)(=S)O[C@H]3C[C@H](n4cc(C)c(=O)[nH]c4=O)O[C@@H]3COP(O)(=S)O[C@H]3C[C@H](n4cc(C)c(=O)[nH]c4=O)O[C@@H]3COP(O)(=S)O[C@H]3C[C@H](n4cc(C)c(=O)[nH]c4=O)O[C@@H]3COP(O)(=S)O[C@H]3[C@@H](O)[C@H](n4cnc5c(=O)[nH]c(N)nc54)O[C@@H]3COP(O)(=S)O[C@H]3[C@@H](O)[C@H](n4ccc(N)nc4=O)O[C@@H]3COP(O)(=S)O[C@H]3C[C@H](n4cc(C)c(=O)[nH]c4=O)O[C@@H]3COP(O)(=S)O[C@H]3[C@@H](O)[C@H](n4cnc5c(=O)[nH]c(N)nc54)O[C@@H]3COP(O)(=S)O[C@H]3[C@@H](O)[C@H](n4ccc(N)nc4=O)O[C@@H]3COP(O)(=S)O[C@H]3C[C@H](n4cc(C)c(=O)[nH]c4=O)O[C@@H]3CO)O2)c(=O)[nH]c1=O (stereo partly specified) | Non-toxic | > 10000 | inactive | inactive | inactive | inactive | 25 | 65 | Active | inactive | inactive | inactive | inactive | Active | Active | Active | –
2 | Cc1cn([C@H]2C[C@H](OP(O)(O)=S)[C@@H](COP(O)(=S)O[C@H]3C[C@H](n4cc(C)c(=O)[nH]c4=O)O[C@@H]3COP(O)(=S)O[C@H]3[C@@H](O)[C@H](n4cnc5c(=O)[nH]c(N)nc54)O[C@@H]3COP(O)(=S)O[C@H]3[C@@H](O)[C@H](n4ccc(N)nc4=O)O[C@@H]3COP(O)(=S)O[C@H]3C[C@H](n4cc(C)c(=O)[nH]c4=O)O[C@@H]3COP(O)(=S)O[C@H]3[C@@H](O)[C@H](n4cnc5c(=O)[nH]c(N)nc54)O[C@@H]3COP(O)(=S)O[C@H]3C[C@H](n4cc(C)c(=O)[nH]c4=O)O[C@@H]3COP(O)(=S)O[C@H]3C[C@H](n4cc(C)c(=O)[nH]c4=O)O[C@@H]3COP(O)(=S)O[C@H]3C[C@H](n4cc(C)c(=O)[nH]c4=O)O[C@@H]3COP(O)(=S)O[C@H]3C[C@H](n4cc(C)c(=O)[nH]c4=O)O[C@@H]3COP(O)(=S)O[C@H]3[C@@H](O)[C@H](n4cnc5c(=O)[nH]c(N)nc54)O[C@@H]3COP(O)(=S)O[C@H]3[C@@H](O)[C@H](n4ccc(N)nc4=O)O[C@@H]3COP(O)(=S)O[C@H]3C[C@H](n4cc(C)c(=O)[nH]c4=O)O[C@@H]3COP(O)(=S)O[C@H]3[C@@H](O)[C@H](n4cnc5c(=O)[nH]c(N)nc54)O[C@@H]3COP(O)(=S)O[C@H]3C[C@H](n4cc(C)c(=O)[nH]c4=O)O[C@@H]3COP(O)(=S)O[C@H]3C[C@H](n4cc(C)c(=O)[nH]c4=O)O[C@@H]3COP(O)(=S)O[C@H]3[C@@H](O)[C@H](n4cnc5c(=O)[nH]c(N)nc54)O[C@@H]3COP(O)(=S)O[C@H]3[C@@H](O)[C@H](n4ccc(N)nc4=O)O[C@@H]3COP(O)(=S)O[C@H]3C[C@H](n4cc(C)c(=O)[nH]c4=O)O[C@@H]3COP(O)(=S)O[C@H]3[C@@H](O)[C@H](n4cnc5c(=O)[nH]c(N)nc54)O[C@@H]3COP(O)(=S)O[C@H]3[C@@H](O)[C@H](n4ccc(N)nc4=O)O[C@@H]3COP(O)(=S)O[C@H]3C[C@H](n4cc(C)c(=O)[nH]c4=O)O[C@@H]3CO)O2)c(=O)[nH]c1=O (stereo partly specified) | Non-toxic | > 10000 | inactive | inactive | inactive | inactive | 200 | 4000 | Active | inactive | inactive | inactive | inactive | – | Active | – | inactive
